# In ChEMBL document CHEMBL2390820, “3-Biphenylimidazo[1,2-a]pyridines or [1,2-b]pyridazines and analogues, novel Flaviviridae inhibitors” (Eur J Med Chem, 2013):
# Experiments:
# Hepatitis C virus = assay: Antiviral activity against HCV genotype 1b infected in Huh5-2 cells assessed as inhibition of viral replication after 4 days by luciferase reporter gene assay; format: functional, organism-based, Hepacivirus hominis, Huh-5-2; conditions: Hepatitis C virus, genotype 1b, Huh-5-2, 96 h
# Outline: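 Huh 5-2 cells carrying the HCV subgenomic luciferase replicon were seeded at 5 × 10³/well with compound and incubated 4 days at 37 °C. Medium was removed and luciferase activity quantified. EC50 is the minimum concentration reducing replicon-driven luciferase signal by 50%.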
# [1] = Antiviral activity against BVDV NADL infected in MDBK cells assessed as inhibition of virus-induced cytopathic effect formation after 5 days by MTS assay; format: functional, cell-based, Bovine viral diarrhea virus 1-NADL; conditions: Bovine viral diarrhea virus isolates and strains, 120 h
# Outline: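 MDBK cells were seeded at 5 × 10³/well in MEM-FCS and held 24 h at 37 °C, 5% CO₂. Medium was replaced with 5-fold serial compound dilutions, then BVDV inoculum was added at MOI 2. CPE was read by MTS as OD at 490 nm. EC50 is the concentration giving 50% protection against virus-induced CPE, by linear interpolation.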
# [2] = Cytotoxicity against human Huh5-2 cells assessed as growth inhibition after 3 days by MTS assay; format: cell-based, Huh-5-2
# Outline: (§1)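 MDBK or Huh 5-2 cells were seeded at 5 × 10³/well in MEM-FCS, with serial compound dilutions added 24 h later. Cells proliferated 3 days at 37 °C, then metabolic activity was read by MTS/PMS. CC50 is the concentration inhibiting proliferation of exponentially growing cells by 50%, by linear interpolation.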
# [3] = Selectivity index, ratio of CC50 for MDBK cells to EC50 for BVDV NADL infected in MDBK cells
# Outline: (§2)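 Selectivity index is the ratio of CC50 from the 3-day MTS/PMS proliferation assay to EC50 in the same cell line. For Huh 5-2 the EC50 is from the luciferase replicon assay; for MDBK it is from the MTS CPE assay.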
# [4] = Selectivity index, ratio of CC50 for Huh5-2 cells to EC50 for HCV genotype 1b infected in Huh5-2 cells; design: species or system Huh-5-2; outline: as §2
# [5] = Cytotoxicity against MDBK cells assessed as growth inhibition after 3 days by MTS assay; format: cell-based, Bos taurus; conditions: cattle; outline: as §1
smiles,measurement,setting,value
COc1ccc(-c2nc3ccc(-c4ccsc4)cn3c2-c2cccc(-c3ccccc3)c2)cc1,EC50,Hepatitis C virus,56.8 µg/mL
same,EC50,[1],22.7 µg/mL
same,CC50 at 72 h,[2],> 109 µg/mL
same,Ratio CC50/EC50,[3],>4.4
same,Ratio CC50/EC50,[4],>1.9
same,CC50 at 72 h,[5],> 100 µg/mL
COc1ccccc1-c1nc2ccccn2c1-c1cccc(-c2ccccc2O)c1,EC50,Hepatitis C virus,48.9 µg/mL
same,EC50,[1],7.55 µg/mL
same,CC50 at 72 h,[2],95.8 µg/mL
same,Ratio CC50/EC50,[3],1.9
same,Ratio CC50/EC50,[4],2
same,CC50 at 72 h,[5],14.4 µg/mL
Fc1ccc(-c2nc3ccccn3c2-c2cccc(-c3ccsc3)c2)cc1,EC50,Hepatitis C virus,11.1 µg/mL
same,EC50,[1],2.3 µg/mL
same,CC50 at 72 h,[2],56.7 µg/mL
same,Ratio CC50/EC50,[3],3
same,Ratio CC50/EC50,[4],5.1
same,CC50 at 72 h,[5],7 µg/mL
COc1ccccc1-c1nc2ccc(-c3ccsc3)nn2c1-c1cccc(-c2ccco2)c1,EC50,Hepatitis C virus,15.1 µg/mL
same,CC50 at 72 h,[2],54.3 µg/mL
same,Ratio CC50/EC50,[4],3.6
CC(C)(C)c1nc2ccc(-c3ccsc3)nn2c1-c1cccc(-c2ccccc2O)c1,EC50,Hepatitis C virus,30.1 µg/mL
same,EC50,[1],> 100 µg/mL
same,CC50 at 72 h,[2],75.3 µg/mL
same,Ratio CC50/EC50,[4],2.5
same,CC50 at 72 h,[5],> 100 µg/mL
Fc1ccc(-c2nc3ccc(-c4ccsc4)nn3c2-c2ccc(-c3ccccc3)cc2)cc1,EC50,Hepatitis C virus,> 112 µg/mL
same,EC50,[1],> 50 µg/mL
same,CC50 at 72 h,[2],> 112 µg/mL
same,Ratio CC50/EC50,[3],>1
same,Ratio CC50/EC50,[4],>1
same,CC50 at 72 h,[5],> 50 µg/mL
c1ccc(-c2cccc(-c3c(-c4ccsc4)nc4ccc(-c5ccsc5)cn34)c2)cc1,EC50,Hepatitis C virus,64.5 µg/mL
same,EC50,[1],6.6 µg/mL
same,CC50 at 72 h,[2],> 115 µg/mL
same,Ratio CC50/EC50,[3],>15.2
same,Ratio CC50/EC50,[4],>1.8
same,CC50 at 72 h,[5],> 100 µg/mL
Fc1ccc(-c2nc3ccc(-c4ccccc4)nn3c2-c2cccc(-c3ccccc3)c2)cc1,EC50,Hepatitis C virus,11.3 µg/mL
same,EC50,[1],1.23 µg/mL
same,CC50 at 72 h,[2],15.9 µg/mL
same,Ratio CC50/EC50,[3],20
same,Ratio CC50/EC50,[4],1.4
same,CC50 at 72 h,[5],25 µg/mL
COc1cccc(-c2cccc(-c3c(-c4ccc(F)cc4)nc4ccccn34)c2)c1,EC50,Hepatitis C virus,4.3 µg/mL
same,EC50,[1],3.1 µg/mL
same,CC50 at 72 h,[2],50.2 µg/mL
same,Ratio CC50/EC50,[3],3.7
same,Ratio CC50/EC50,[4],11.8
same,CC50 at 72 h,[5],11.5 µg/mL
Fc1ccc(-c2nc3ccc(-c4ccccc4)nn3c2-c2ccc(-c3ccccc3)cc2)cc1,EC50,[1],> 50 µg/mL
same,CC50 at 72 h,[2],45.3 µg/mL
same,Ratio CC50/EC50,[3],>1
same,CC50 at 72 h,[5],> 50 µg/mL
CC(C)(C)c1nc2ccc(-c3ccsc3)nn2c1-c1cccc(-c2ccco2)c1,EC50,Hepatitis C virus,8.6 µg/mL
same,EC50,[1],> 100 µg/mL
same,CC50 at 72 h,[2],41.3 µg/mL
same,Ratio CC50/EC50,[4],4.8
same,CC50 at 72 h,[5],> 100 µg/mL
Fc1ccc(-c2nc3ccccn3c2-c2cccc(-c3ccc(Cl)cc3)c2)cc1,EC50,Hepatitis C virus,5.9 µg/mL
same,EC50,[1],3 µg/mL
same,CC50 at 72 h,[2],57.5 µg/mL
same,Ratio CC50/EC50,[3],4.3
same,Ratio CC50/EC50,[4],9.7
same,CC50 at 72 h,[5],12.7 µg/mL
COc1ccccc1-c1nc2ccc(-c3ccsc3)cn2c1-c1cccc(-c2ccccc2)c1,EC50,Hepatitis C virus,17.5 µg/mL
same,EC50,[1],68.6 µg/mL
same,CC50 at 72 h,[2],56.8 µg/mL
same,Ratio CC50/EC50,[3],>1.5
same,Ratio CC50/EC50,[4],3.3
same,CC50 at 72 h,[5],> 100 µg/mL
Fc1ccc(-c2nc3ccccn3c2-c2cccc(-c3ccco3)c2)cc1,EC50,Hepatitis C virus,12.8 µg/mL
same,CC50 at 72 h,[2],24.7 µg/mL
same,Ratio CC50/EC50,[4],1.9
Fc1ccc(-c2nc3ccc(-c4ccccc4)cn3c2-c2ccc(-c3ccccc3)cc2)cc1,EC50,Hepatitis C virus,4.5 µg/mL
same,EC50,[1],> 30 µg/mL
same,CC50 at 72 h,[2],11.4 µg/mL
same,Ratio CC50/EC50,[4],2.5
same,CC50 at 72 h,[5],30 µg/mL
Fc1ccc(-c2nc3ccccn3c2-c2cccc(-c3ccccc3)c2)cc1,EC50,Hepatitis C virus,34.9 µg/mL
same,CC50 at 72 h,[2],60.4 µg/mL
same,Ratio CC50/EC50,[4],1.7
CN1CCN(c2cccc(-c3c(-c4ccc(F)cc4)nc4ccccn34)c2)CC1,EC50,Hepatitis C virus,21.8 µg/mL
same,CC50 at 72 h,[2],60.1 µg/mL
same,Ratio CC50/EC50,[4],2.8
Oc1ccc(-c2cccc(-c3c(-c4ccc(F)cc4)nc4ccccn34)c2)cc1,EC50,Hepatitis C virus,13.5 µg/mL
same,CC50 at 72 h,[2],69.5 µg/mL
same,Ratio CC50/EC50,[4],5.1
COc1ccccc1-c1nc2ccc(-c3ccsc3)nn2c1-c1cccc(-c2ccc(O)cc2)c1,EC50,Hepatitis C virus,2.4 µg/mL
same,EC50,[1],> 100 µg/mL
same,CC50 at 72 h,[2],22.1 µg/mL
same,Ratio CC50/EC50,[4],9.2
same,CC50 at 72 h,[5],> 100 µg/mL
Fc1ccc(-c2nc3ccccn3c2-c2ccc(-c3ccccc3)cc2)cc1,EC50,Hepatitis C virus,2.64 µg/mL
same,CC50 at 72 h,[2],36 µg/mL
COc1ccccc1-c1nc2ccc(-c3ccsc3)nn2c1-c1cccc(-c2cccc(O)c2)c1,EC50,Hepatitis C virus,3.8 µg/mL
same,EC50,[1],> 100 µg/mL
same,CC50 at 72 h,[2],78.5 µg/mL
same,Ratio CC50/EC50,[4],20.8
same,CC50 at 72 h,[5],> 100 µg/mL
